What was measured:
[1] = target: Cannabinoid receptor 2 (Homo sapiens) (UniProt P34972); assay: Displacement of [3H]CP-55940 from human CB2 expressed in CHO cells at 10 uM; type: cell-based
Procedure, shortened: (§1)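 Membranes from CHO cells expressing hCB1 or hCB2 (40 µg per tube). Radioligand was 1 nM [3H]-SR141716A for CB1 or 1 nM [3H]-CP-55,940 for CB2. Competitor at 10 µM; nonspecific binding defined with 10 µM HU-210. Incubation 1 h at 30 °C in 50 mM Tris-HCl, 3 mM MgCl2, 1 mM EDTA, 0.5% BSA, pH 7.4. Filtered on PEI-treated GF/B and counted. Result is % displacement, ≥3 runs in duplicate, mean ± SEM.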

[2] = target: Cannabinoid receptor 1 (Homo sapiens) (UniProt P21554); assay: Displacement of [3H]SR141716A from human CB1 expressed in CHO cells at 10 uM; type: cell-based; procedure, shortened: as §1
Sequence of Cannabinoid receptor 1 (Homo sapiens) (P21554 whole entry): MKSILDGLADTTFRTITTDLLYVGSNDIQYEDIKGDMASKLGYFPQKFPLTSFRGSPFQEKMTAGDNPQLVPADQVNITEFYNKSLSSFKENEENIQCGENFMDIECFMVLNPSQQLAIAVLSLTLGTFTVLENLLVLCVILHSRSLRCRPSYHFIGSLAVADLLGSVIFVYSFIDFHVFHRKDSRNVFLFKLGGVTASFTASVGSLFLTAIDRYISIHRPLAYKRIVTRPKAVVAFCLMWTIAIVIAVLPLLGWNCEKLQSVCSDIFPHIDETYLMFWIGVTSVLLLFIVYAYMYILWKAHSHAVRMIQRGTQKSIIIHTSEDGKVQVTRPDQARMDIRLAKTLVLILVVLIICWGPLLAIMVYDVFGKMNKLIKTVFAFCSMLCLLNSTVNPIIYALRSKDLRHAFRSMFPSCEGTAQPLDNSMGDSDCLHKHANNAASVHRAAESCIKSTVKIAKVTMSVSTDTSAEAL

[3] = target: T1, Fatty-acid amide hydrolase 1 (Rattus norvegicus) (UniProt P97612); assay: Inhibitory activity against FAAH in rat brain homogenate at 100 uM; type: tissue-based; conditions: wistar
T1 sequence (whole entry): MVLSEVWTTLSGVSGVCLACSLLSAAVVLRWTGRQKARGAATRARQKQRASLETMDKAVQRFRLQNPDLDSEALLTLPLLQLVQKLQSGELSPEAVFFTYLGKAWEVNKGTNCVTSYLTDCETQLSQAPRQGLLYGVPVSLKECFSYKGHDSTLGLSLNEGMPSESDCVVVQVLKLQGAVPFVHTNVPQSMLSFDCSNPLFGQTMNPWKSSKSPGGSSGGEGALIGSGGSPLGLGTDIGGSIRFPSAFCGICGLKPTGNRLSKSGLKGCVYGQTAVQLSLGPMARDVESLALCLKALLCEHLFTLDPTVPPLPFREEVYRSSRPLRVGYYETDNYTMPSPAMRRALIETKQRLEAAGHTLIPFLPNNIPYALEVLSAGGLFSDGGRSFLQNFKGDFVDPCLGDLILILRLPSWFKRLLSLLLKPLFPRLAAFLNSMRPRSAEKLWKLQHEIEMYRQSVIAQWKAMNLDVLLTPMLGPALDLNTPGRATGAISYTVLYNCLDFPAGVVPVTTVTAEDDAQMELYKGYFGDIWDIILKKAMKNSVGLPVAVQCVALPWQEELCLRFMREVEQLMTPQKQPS
Procedure, shortened: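 Rat brain membrane homogenate hydrolysing anandamide in 10 mM Tris-HCl, 1 mM EDTA, 0.1% BSA, pH 7.6, at 37 °C for 10 min. Reaction quenched with cold chloroform/methanol; radioactivity counted in the aqueous methanol phase. Compound tested at 100 µM; percent inhibition of FAAH activity reported.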

[4] = target: T2, Fatty-acid amide hydrolase 1 (Rattus norvegicus, UniProt P97612); assay: Inhibitory activity against FAAH in Wistar rat brain homogenate at pH 9.0; type: tissue-based
T2 sequence (P97612 whole entry): T1 sequence (whole entry)
Procedure, shortened: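 Enzyme from male Wistar rat (250-300 g) brain membranes, washed by 36 000g spins and kept at -80 °C. Anandamide hydrolysis at pH 9.0 in 10 mM Tris-HCl, 1 mM EDTA, 0.1% BSA, 37 °C for 10 min. Stopped with cold chloroform/methanol, then the methanol/buffer phase was counted for radioactivity. Inhibition curves run ≥3 times in duplicate; IC50 by nonlinear regression, given as pI50 ± SEM.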

Sequence of Cannabinoid receptor 2 (Homo sapiens) (P34972 whole entry): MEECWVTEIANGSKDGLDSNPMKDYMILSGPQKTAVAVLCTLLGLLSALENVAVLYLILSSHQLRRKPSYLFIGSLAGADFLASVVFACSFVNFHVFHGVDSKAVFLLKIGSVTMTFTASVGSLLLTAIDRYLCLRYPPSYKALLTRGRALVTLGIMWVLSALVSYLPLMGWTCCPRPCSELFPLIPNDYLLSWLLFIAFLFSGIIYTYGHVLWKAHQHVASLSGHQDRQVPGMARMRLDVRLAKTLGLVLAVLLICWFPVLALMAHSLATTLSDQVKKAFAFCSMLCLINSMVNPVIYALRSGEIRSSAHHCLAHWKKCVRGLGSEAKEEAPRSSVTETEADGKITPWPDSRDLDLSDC

| Activity [1] | Activity [2] | Inhibition [3] | IC50 [4] | SMILES |
| --- | --- | --- | --- | --- |
| < 20% | 51.2% | – | – | CCCCN1C(=O)NC(c2ccc(Cl)cc2)(c2ccc(Cl)cc2)C1=O |
| < 20% | 29.4% | – | – | COCCCN1C(=O)C(c2ccccc2)(c2ccccc2)NC1=S |
| < 20% | 44.7% | – | – | O=C1N(Cc2ccccc2)C(=S)NC1(c1ccccc1)c1ccccc1 |
| < 10% | 42.8% | – | – | CCCCN1C(=O)C(c2ccccc2)(c2ccccc2)NC1=S |
| < 20% | 24.5% | – | – | CCCCCCCCN1C(=O)NC(c2ccc(C)cc2)(c2ccc(C)cc2)C1=O |
| < 10% | 36.6% | – | – | CCCCCCCCN1C(=O)C(c2ccc(Cl)cc2)(c2ccc(Cl)cc2)NC1=S |
| < 20% | < 20% | – | – | O=C1NC(c2ccccc2)(c2ccccc2)C(=O)N1CCc1ccccc1 |
| < 20% | 38.8% | – | – | CCCCCCCCN1C(=O)C(c2ccccc2)(c2ccccc2)NC1=S |
| < 20% | < 20% | – | – | CCN1C(=O)NC(c2ccccc2)(c2ccccc2)C1=O |
| < 10% | < 10% | – | – | CCCCCCCCCCCCCCCCCCN1C(=O)C(c2ccccc2)(c2ccccc2)NC1=S |
| < 20% | 32.6% | – | – | O=C1N(c2ccccc2)C(=S)NC1(c1ccccc1)c1ccccc1 |
| < 20% | 39.5% | – | – | CCCCCCCCN1C(=O)NC(c2ccc(Cl)cc2)(c2ccc(Cl)cc2)C1=O |
| < 15% | 74.2% | – | – | O=C1N(Cc2ccccc2)C(=S)NC1(c1ccc(Cl)cc1)c1ccc(Cl)cc1 |
| < 20% | 29.3% | – | – | O=C1N(CCc2ccccc2)C(=S)NC1(c1ccccc1)c1ccccc1 |
| < 20% | < 20% | – | – | CCCCCCCCCCCCCCN1C(=O)NC(c2ccccc2)(c2ccccc2)C1=O |
| < 20% | < 20% | < 10% | – | CCCCN1C(=O)CNC1=S |
| < 20% | < 20% | – | – | O=C1NC(c2ccccc2)C(=O)N1c1ccccc1 (centres undefined) |
| < 20% | 31.2% | – | – | CCCCCCCCN1C(=O)NC(c2ccc(OC)cc2)(c2ccc(OC)cc2)C1=O |
| < 20% | < 20% | – | – | CCCCCCCN1C(=O)C(c2ccccc2)(c2ccccc2)N(CCCCCCC)C1=S |
| < 20% | 29.9% | – | 10 µM | CCCCCCN1C(=O)NC(c2ccccc2)(c2ccccc2)C1=O |

| Activity [1] | Activity [2] | Inhibition [3] | IC50 [4] | SMILES |
| --- | --- | --- | --- | --- |
| < 20% | 27.6% | – | – | CCCCCN1C(=O)C(c2ccccc2)(c2ccccc2)NC1=S |
| < 20% | 73.8% | – | – | CCCCN1C(=O)C(c2ccc(Br)cc2)(c2ccc(Br)cc2)NC1=S |
| < 20% | 25.1% | – | – | CCCCCCCCN1C(=O)NC(c2ccccc2)(c2ccccc2)C1=O |
| < 20% | < 20% | – | – | CCCCN1C(=O)NC(c2ccccc2)(c2ccccc2)C1=O |
| < 20% | < 20% | 23% | – | O=C1CNC(=O)N1c1ccccc1 |
| < 20% | 34.2% | – | – | CCCCCCCN1C(=O)C(c2ccc(Br)cc2)(c2ccc(Br)cc2)NC1=S |
| < 20% | 20.8% | – | – | O=C1N(CCCO)C(=S)NC1(c1ccccc1)c1ccccc1 |
| < 10% | 34.6% | – | – | CC(C)CN1C(=O)C(c2ccccc2)(c2ccccc2)NC1=S |
| 23.1% | 69.2% | – | – | CCCCN1C(=O)NC(c2ccc(Br)cc2)(c2ccc(Br)cc2)C1=O |
| < 20% | < 20% | – | – | O=C1C(c2ccccc2)NC(=S)N1c1ccccc1 (centres undefined) |
| < 10% | < 10% | – | – | CCCCCCCC/C=C\CCCCCCCCN1C(=O)C(c2ccccc2)(c2ccccc2)NC1=S |
| < 20% | 23.4% | – | – | CCCCCCCCN1C(=O)C(c2ccc(Br)cc2)(c2ccc(Br)cc2)NC1=S |
| < 20% | < 20% | – | – | CCCCCCCN1C(=O)C(c2ccccc2)NC1=S (centres undefined) |
| < 20% | < 10% | – | 0.891 µM | CCCCCCCCCCCCCCN1C(=O)C(c2ccccc2)(c2ccccc2)NC1=S |
| < 20% | 21.9% | – | – | CCCCCCN1C(=O)C(c2ccccc2)(c2ccccc2)NC1=S |
| < 20% | 21.3% | – | – | CCCCCN1C(=O)NC(c2ccccc2)(c2ccccc2)C1=O |
| < 20% | 40.1% | – | – | CCCCCCCCN1C(=O)NC(c2ccc(F)cc2)(c2ccc(F)cc2)C1=O |
| < 20% | < 20% | – | – | CCCCCCCCCCN1C(=O)NC(c2ccccc2)(c2ccccc2)C1=O |
| < 20% | 72.2% | – | – | O=C1NC(c2ccc(Cl)cc2)(c2ccc(Cl)cc2)C(=O)N1Cc1ccccc1 |
| < 20% | 28.8% | – | – | CCCCCCCN1C(=O)C(c2ccccc2)(c2ccccc2)NC1=S |

| Activity [1] | Activity [2] | Inhibition [3] | IC50 [4] | SMILES |
| --- | --- | --- | --- | --- |
| < 20% | < 20% | – | – | O=C1NC(=S)N(c2ccccc2)C1c1ccccc1 (centres undefined) |
| < 10% | 40% | – | – | CCN1C(=O)C(c2ccccc2)(c2ccccc2)NC1=S |
| < 20% | 72.7% | – | – | CCCCN1C(=O)C(c2ccc(Cl)cc2)(c2ccc(Cl)cc2)NC1=S |
| < 20% | < 20% | – | – | O=C1NC(=O)N(c2ccccc2)C1c1ccccc1 (centres undefined) |
| < 20% | < 20% | – | – | CCCCCCCN1C(=O)CNC1=O |
| < 20% | 33.7% | – | – | O=C1NC(c2ccccc2)(c2ccccc2)C(=O)N1Cc1ccccc1 |
| < 10% | < 10% | – | – | CCCCCCCCCCCCCCCCN1C(=O)C(c2ccccc2)(c2ccccc2)NC1=S |
| < 20% | 67.8% | – | – | CCCCCCCN1C(=O)C(c2ccc(Cl)cc2)(c2ccc(Cl)cc2)NC1=S |
| < 20% | < 20% | – | – | O=C1NC(=O)C(c2ccccc2)(c2ccccc2)N1 |
| < 10% | < 15% | – | – | O=C1NC(=S)NC1(c1ccccc1)c1ccccc1 |
| < 20% | 44.8% | – | – | CCCCCCCN1C(=O)NC(c2ccc(Br)cc2)(c2ccc(Br)cc2)C1=O |
| < 20% | 45.6% | – | – | CCCCCCCN1C(=O)C(c2ccccc2)N(c2ccccc2)C1=O (centres undefined) |
| 21.1% | 45.1% | – | – | CCCCCCCCN1C(=O)NC(c2ccc(Br)cc2)(c2ccc(Br)cc2)C1=O |
| < 20% | < 20% | < 10% | – | CCCCN1C(=O)CNC1=O |
| < 20% | 23.4% | – | 8.32 µM | CCCCCCCN1C(=O)NC(c2ccccc2)(c2ccccc2)C1=O |
| < 20% | 42.7% | – | – | CCCCCCCN1C(=O)NC(c2ccc(Cl)cc2)(c2ccc(Cl)cc2)C1=O |
| < 20% | < 20% | 25% | – | O=C1CNC(=S)N1c1ccccc1 |
| < 20% | < 10% | – | 1.35 µM | CCCCCCCCCCN1C(=O)C(c2ccccc2)(c2ccccc2)NC1=S |
